According to the EternaBench riboswitch data:

Tested on: MS2 coat protein
Experiment: apparent Kd, MS2 coat protein; higher = weaker binding; RNA-MaP array
Summary of the method: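 Apparent Kd was taken as the median of binding curves fitted cluster by cluster. The designed RNAs were made by transcription of sequenced DNA templates on an Illumina sequencing chip and exposed to fluorescently labeled MS2 coat protein (1.5 nM to 3 μM) at room temperature, with or without input ligand, for 0.8–1.5 h at the lowest and 10–20 min at the highest concentrations. Any design measured on fewer than 10 clusters was left out.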

[1] = designed as: ON switch for flavin mononucleotide, no ligand
[2] = ligand present: flavin mononucleotide, designed as: ON switch for flavin mononucleotide
[3] = designed as: OFF switch for flavin mononucleotide, no ligand
[4] = ligand present: flavin mononucleotide, designed as: OFF switch for flavin mononucleotide
[5] = designed as: OFF switch for tryptophan, no ligand
[6] = ligand present: tryptophan, designed as: OFF switch for tryptophan
[7] = ligand present: theophylline, designed as: OFF switch for theophylline

GCUGAUAUCAAGAAGGCGAUCAGGGAAUAAGAGACAUGAGGAUCACCCAUGUACGCCAUUUGUAUCGAGGAUAUUGAAAAUAGG
apparent Kd [1]: 24.4 nM
apparent Kd [2]: 7.42 nM

CAGGUUCGUACAGGAUAUGGUUACAUGAGGAUCACCCAUGUGCGGUGAGCUGAUUAGUGCACAGUCCAGAAGGGUAGGAUAACA
apparent Kd [1]: 852 nM
apparent Kd [2]: 684 nM

GGAAUGUGAGGAUAUGUUAAGAAGGCGCGACGUUGGGAGACACAGAAGGCACAUGAGGAUCACCCAUGUUAUGA
apparent Kd [3]: 23.2 nM
apparent Kd [4]: 31.1 nM

GACUACAUAGUCAGGAUAUGUGAUUAAUAAUAUCAACAGAAGGGACAUGAGGAUCACCCAUGUGUGCGAGUGGA
apparent Kd [3]: 14.5 nM
apparent Kd [4]: 33.2 nM

GAUGCACAUGAGGAUCACCCAUGUCCUGAUACCAGAACGCGACUUUUCCCUUGGCAGCAGAAUUCACUUUUUUACAUUCAUACUG
apparent Kd (designed as: ON switch for theophylline, no ligand): 22.1 nM
apparent Kd (ligand present: theophylline, designed as: ON switch for theophylline): 22.9 nM

GCCGCCGGUGCUUCAUUCCCUGAGCGACGGCGAGGACCGGUACGGCCGCCACUCGGCUCGGUACAUGAGGAUCACCCAUGUCUUU
apparent Kd [5]: 44.7 nM
apparent Kd [6]: 54.5 nM

CCAGAUUUAGGAUAUACAUGAGGAUCACCCAUGUGGGAUUUAGUGCGGUUUAUGCAACGUAGAAGGAAAUCAGG
apparent Kd [3]: 31.6 nM
apparent Kd [4]: 71.4 nM

UCGGUUUGUGCAGGAUAUGCUUACACCCUAGAGGCAGAAGGGCAUAUCACAUGAGGAUCACCCAUGUACAAUCGUCCAAGGGCA
apparent Kd [1]: 29.8 nM
apparent Kd [2]: 23.4 nM

CCCAGGAUUCAAGGAUAUCGCAAUGAACAUGAGGAUCACCCAUGUUUCUACCCCUCAGCGCACGGCGAGAAGGUGACUUUAGCG
apparent Kd [3]: 12.8 nM
apparent Kd [4]: 12.3 nM

GUCUGGUCAGGAUAUUCGAGGUGUAACAUGAGGAUCACCCAUGUUUCUUAGCUAGAGGCCGAAGAAGGGACGGGUA
apparent Kd [3]: 11.4 nM
apparent Kd [4]: 10.1 nM

UCGCGUCUAGCUCAGGAUAUUGUGCCUGAUACAUGAGGAUCACCCAUGUCCUAAGUGCAAACCAACAAGAAGGGAGCUAAGCAUGU
apparent Kd [1]: 13.9 nM
apparent Kd [2]: 13.2 nM

CGGGUAACCGAGAAGGACUUAAGACUACGUUAAGUAGGAUAUCGAUUUGUUACAUGAGGAUCACCCAUGUCUGGUCUUGACCGC
apparent Kd [3]: 8.66 nM
apparent Kd [4]: 9.67 nM

GGUGUUACGUCGGCCGCCACUAUACUACAUGAGGAUCACCCAUGUCAUCCCUUCAAUUGGUAGCCUAGGACCGGGACAGAAUUCG
apparent Kd [5]: 43.4 nM
apparent Kd [6]: 47.2 nM

AAAGGUUGAGGAUAUCAUCCUCCAAACAUGAGGAUCACCCAUGUUGAUCUUCACGUACGAUGAGAAGGCAACACCU
apparent Kd [3]: 585 nM
apparent Kd [4]: 683 nM

AGCUAUUUUUGGGAGGAUAUUAUGAGCAGUACAUGAGGAUCACCCAUGUUAGUAAUAUACAUUGGUAAGAAGGCCCAAUCAUAAGG
apparent Kd [1]: 34.6 nM
apparent Kd [2]: 25.1 nM

AAGGAGGAGCAAGGAUAUCAGUGUAUACGCCACAUGAGGAUCACCCAUGUCCGGAGCGAGAUUCCUGAGAAGGUGCCGCCUAGC
apparent Kd [1]: 7.25 nM
apparent Kd [2]: 6.47 nM

GAUCUCCGCGAGAAGGCUGAGCGGUCACUAGCCAGAGGAUAUCGUCACGCGCAGGGAAAACAUGAGGAUCACCCAUGUGUAAGU
apparent Kd [3]: 10.7 nM
apparent Kd [4]: 10.6 nM

GACGAACAUGAGGAUCACCCAUGUUAACCGAUCACCACGUUCAGAAGGAGGGACAUAACGAGCACCUAGGAUAUGACCAAACAC
apparent Kd [1]: 24.2 nM
apparent Kd [2]: 14.1 nM

AGAAGGGACGAGAAGGUACGAUCGAGUAAACUAUGAUAUGGGCACAUGAGGAUCACCCAUGUAUGUAAGGAUAUCGCAUCUCCA
apparent Kd [1]: 50.5 nM
apparent Kd [2]: 41.1 nM

GCCAAGCAGGGAGGAUAUACAGGCAAUAAGUGAUUAGAAGAACAAAACAUGAGGAUCACCCAUGUGAAGAAGGCCCAUUCGGAA
apparent Kd [3]: 12.1 nM
apparent Kd [4]: 10.9 nM

CGACGAUCAGAAGGAUAUUAAAUCGUCAAUCUCGUGACAUGAGGAUCACCCAUGUAGCCCGUGGUUAAGAAGGUCUUGGUUGUG
apparent Kd [3]: 92.4 nM
apparent Kd [4]: 58 nM

CCGGCGCGAUUAUGGGUUUGCUUUUACGAUACCAGCCGCGUUCCGGGCCCUUGGCAGCGUGUAACAUGAGGAUCACCCAUGUUCA
apparent Kd [7]: 13.2 nM

GCUGCCUGGACAUGAGGAUCACCCAUGUGGACAAUACUGGCUUAGGAUAUUUGAUUGAAGUUUGGAAAGAAGGAAGCAUACAGC
apparent Kd [3]: 9.17 nM
apparent Kd [4]: 8.14 nM

UGCCAGGCACAGAAGGUAGCGUGUCCUCAAGACAUGAGGAUCACCCAUGUGGAAAGAUUAAGACCUAAGGAUAUGUGUAUCACC
apparent Kd [3]: 143 nM
apparent Kd [4]: 93.9 nM

AUGUUCGUAAAGAAGGAUCAGGUGAUAUAUGUCAACAUGAGGAUCACCCAUGUGCGGGACGUAAGAUAGGAUAUUUGAGAUCAU
apparent Kd [3]: 14.3 nM
apparent Kd [4]: 10.8 nM

GUCUGGAUGUAGGAUAUGUGUCCGUGCUAGGGUACAGAAGGACAGACAUGAGGAUCACCCAUGUGGAUCAACCG
apparent Kd [3]: 22.6 nM
apparent Kd [4]: 38.2 nM

UGCGACAAGUGAAUACUUUGUUCUAGAGAUACCAGUUCCCGAGUGAACCCUUGGCAGCUCCCAACAUGAGGAUCACCCAUGUAUU
apparent Kd (designed as: OFF switch for theophylline, no ligand): 14.5 nM
apparent Kd [7]: 28.5 nM
